Measurements as given in PMC7316630 (Nature immunology, 2020).
Counter-ions that a name gives are not always drawn. Peptide text beside a SMILES is read from it. * marks the point of attachment. Cbz = O=C(OCc1ccccc1)*; CH2F = FC*

Columns and labels:
LPS-primed iBMDMs = experiment: Immunoblot of caspase-1, GSDMD, pro-IL-1β cleavage and IL-1β release; assay type: cell-based, mouse; conditions: 1 hr before nigericin; lysates 1 hr later
In short: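 Mouse iBMDMs were pretreated for 1 hr with test compound, Bay 11-7082, necrosulfonamide or z-VAD-fmk, then given nigericin. Whole cell lysates and culture supernatants were harvested 1 hr after nigericin and immunoblotted with the indicated antibodies. Data come from three independent experiments.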

human GSDMD = biological target: T1, human GSDMD (Homo sapiens, UniProt P57764); assay type: biochemical; conditions: for Inhibition of GSDMD and caspase-11-mediated liposome leakage (in words): GSDMD 0.3 μM plus caspase-11 0.15 μM, LDC7559 at up to 50 μM
T1 sequence (P57764 1-484): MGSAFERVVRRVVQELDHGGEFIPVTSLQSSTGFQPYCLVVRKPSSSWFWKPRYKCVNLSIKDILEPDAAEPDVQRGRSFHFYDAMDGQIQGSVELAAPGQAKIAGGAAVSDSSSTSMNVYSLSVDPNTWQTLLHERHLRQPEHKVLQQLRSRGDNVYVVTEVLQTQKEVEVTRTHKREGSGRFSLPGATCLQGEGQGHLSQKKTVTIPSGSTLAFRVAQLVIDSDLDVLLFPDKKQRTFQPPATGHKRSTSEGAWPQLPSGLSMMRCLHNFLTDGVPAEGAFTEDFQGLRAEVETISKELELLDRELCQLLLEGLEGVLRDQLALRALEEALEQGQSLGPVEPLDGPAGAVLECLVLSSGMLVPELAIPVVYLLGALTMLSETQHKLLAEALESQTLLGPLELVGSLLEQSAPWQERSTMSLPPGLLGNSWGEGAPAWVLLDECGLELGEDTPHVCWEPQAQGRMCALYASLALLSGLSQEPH

pre-cleaved mouse GSDMA3 = biological target: T2, pre-cleaved mouse GSDMA3 (Mus musculus, UniProt Q5Y4Y6); experiment: Liposome leakage by pre-cleaved GSDMA3; assay type: biochemical; conditions: pre-cleaved mouse GSDMA3 0.3 μM
T2 sequence (Q5Y4Y6 with tags, fused parts or gaps limits assumed): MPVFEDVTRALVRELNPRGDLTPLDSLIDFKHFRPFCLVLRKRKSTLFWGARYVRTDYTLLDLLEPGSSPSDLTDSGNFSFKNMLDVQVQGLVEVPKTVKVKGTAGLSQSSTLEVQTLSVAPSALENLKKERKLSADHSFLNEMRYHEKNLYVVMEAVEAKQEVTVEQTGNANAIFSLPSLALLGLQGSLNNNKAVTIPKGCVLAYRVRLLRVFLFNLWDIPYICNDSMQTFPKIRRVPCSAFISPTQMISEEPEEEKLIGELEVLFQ

LPS-primed THP-1 cells [1] = experiment: ASC speck formation, immunofluorescence; assay type: cell-based, human; conditions: 30 μM, 1 hr before nigericin; 20 min after nigericin
In short: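 THP-1 cells were differentiated with 50 nM PMA for 36 hrs, primed with LPS (1 μg/ml) for 4 hrs, and pretreated with test compound, vehicle or z-VAD-fmk, then given nigericin (20 μM). Cells on coverslips were fixed in 4% paraformaldehyde for 15 min, permeabilized in 0.1% Triton X-100 for 5 min and blocked in 5% BSA for 1 hr. ASC was then immunostained.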

HT-29 cells = experiment: Necroptosis induced by TNF, SMAC mimetic and z-VAD-fmk, CellTiter-Glo; assay type: cell-based; conditions: disulfiram 10 and 50 μM, NSA 2 μM, Nec 10 μM; 1 hr pretreatment; 24 hrs
In short: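 HT-29 cells were pretreated for 1 hr. Necroptosis was then induced with TNF (20 ng/ml), SMAC mimetic (100 nM) and z-VAD-fmk (20 μM). Viability was read 24 hrs later as ATP by CellTiter-Glo luminescence.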

iBMDM = experiment: LPS transfection-induced IL-1β secretion, ELISA; assay type: cell-based, mouse; conditions: 2.5 h; potency comparable to z-VAD-fmk
C57BL/6J mice = experiment: LPS-induced sepsis, survival; assay type: in vivo, mouse; conditions: LPS 25 mg/kg; 50 mg/kg i.p. 4 hrs before and daily after LPS
LPS-primed THP-1 cells [2] = experiment: Immunoblot of caspase-1, GSDMD, pro-IL-1β cleavage and IL-1β release; assay type: cell-based, human; conditions: 30 μM, 1 hr before nigericin
LPS-primed THP-1 = experiment: LPS + nigericin cell death with or without Cu; assay type: cell-based, human; conditions: with versus without Cu(II)
THP-1 = experiment: Nigericin-induced IL-1β secretion, ELISA; assay type: cell-based, human; conditions: potency comparable to z-VAD-fmk
Mouse iBMDMs = experiment: AIM2 inflammasome cell death, poly; assay type: cell-based; conditions: 5–40 μM, 1 hr pretreatment, 4 hrs
LPS-primed THP-1 cells [3] = experiment: GSDMD membrane staining and pyroptotic bubbles, confocal microscopy; assay type: cell-based, human; conditions: 30 μM; 30 min after nigericin
In short: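 PMA-differentiated THP-1 cells were primed with LPS (1 μg/ml, 4 hrs), pretreated for 1 hr and given nigericin. They were fixed (4% PFA), permeabilized (0.1% Triton X-100), blocked (5% BSA) and stained with an in-house mouse monoclonal anti-GSDMD antibody. Confocal images were scored for cells with membrane GSDMD staining and pyroptotic bubbles across 40 high-power fields per sample, in 5 independent experiments. Two-tailed Student's t-test was used.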

Cc1ccc(S(=O)(=O)/C=C/C#N)cc1 [Bay 11–7082]
Proteolytic processing of caspase-1, GSDMD and pro-IL-1β (LPS-primed iBMDMs): inhibited
Inhibition of GSDMD and caspase-11-mediated liposome leakage (in words) (human GSDMD): moderately inhibited

CCN(CC)C(=S)SSC(=S)N(CC)CC [C-23, tetraethylthiuram disulfide]
Inhibition of pore formation of pre-cleaved GSDMA3 (pre-cleaved mouse GSDMA3): did not inhibit
ASC speck formation (LPS-primed THP-1 cells [1]): only modestly inhibited
Effect on necroptosis (cell viability) (HT-29 cells): no effect
LPS transfection-induced IL-1β secretion (iBMDM): inhibited
Survival of Casp1–/– mice (C57BL/6J mice): protected
IL-1β in culture supernatant (LPS-primed THP-1 cells [2]; immunoblot): no IL-1β was detected
Decrease of IC50 for inhibiting pyroptosis with Cu(II) (LPS-primed THP-1): 24 fold
Incubation time at which inhibition of liposome leakage was seen (human GSDMD; preincubation with GSDMD 2–90 min, 0–5.6 μM): ≤ 2 min
Nigericin-induced IL-1β secretion (THP-1): inhibited
Effect on AIM2 inflammasome-triggered cell death (Mouse iBMDMs): impaired cell death in a dose-dependent manner

COC(=O)/C=C/C(=O)OC [DMF, dimethyl fumarate]
Inhibition of GSDMD and caspase-11-mediated liposome leakage (in words) (human GSDMD): hardly any activity

COc1ccccc1-c1cc2n(n1)Cc1ccc(NC(C)=O)cc1OC2 [LDC7559]
Inhibition of GSDMD and caspase-11-mediated liposome leakage (in words) (human GSDMD): no activity

COc1nccnc1NS(=O)(=O)c1ccc(NC(=O)/C=C/c2ccc([N+](=O)[O-])s2)cc1 [NSA, necrosulfonamide]
Effect on necroptosis (cell viability) (HT-29 cells): blocked
Proteolytic processing of caspase-1, GSDMD and pro-IL-1β (LPS-primed iBMDMs): inhibited
Inhibition of GSDMD and caspase-11-mediated liposome leakage (in words) (human GSDMD): moderately inhibited

CN(C)C/C=C/C(=O)Nc1cc2c(Nc3ccc(F)c(Cl)c3)ncnc2cc1O[C@H]1CCOC1 [afatinib]
Inhibition of GSDMD and caspase-11-mediated liposome leakage (in words) (human GSDMD): hardly any activity

C=CC(=O)N1CCC[C@@H](n2nc(-c3ccc(Oc4ccccc4)cc3)c3c(N)ncnc32)C1 [ibrutinib]
Inhibition of GSDMD and caspase-11-mediated liposome leakage (in words) (human GSDMD): hardly any activity

CN1C(=O)C(Cc2c[nH]c3ccccc23)NC1=S (centres unmarked) [necrostatin-1]
Effect on necroptosis (cell viability) (HT-29 cells): blocked

COC(=O)C[C@H](NC(=O)[C@H](C)NC(=O)[C@@H](NC(=O)OCc1ccccc1)C(C)C)C(=O)CF [z-VAD-fmk] (Cbz-Val-Ala-Asp(OMe)-CH2F)
ASC speck formation (LPS-primed THP-1 cells [1]): not inhibited
Proteolytic processing of caspase-1, GSDMD and pro-IL-1β (LPS-primed THP-1 cells [2]; lysates 1 hr later): inhibited the processing of all 3 proteins
GSDMD membrane staining and appearance of pyroptotic bubbles (LPS-primed THP-1 cells [3]): completely blocked
